# Hits are enriched below; roughly 3.8% of the tested compounds scored in any of these assays.
# MrgX1 antagonist – human MrgX1 receptor antagonism, primary screen; MRGX1-HEK293 calcium flux, Fluo-4, BAM8-22 antagonism; active compounds read low; 310,000 compounds, 1.3% hits; AID 588676; B-score at 10 µM;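 active = calcium-response B-score plate-corrected more than 3 library SD below zero, starting fluorescence within 5 deviations, no agonist response on first addition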;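 also: peak minus trough fluorescence over baseline after final BAM8-22 challenge near maximal dose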
# Target sequence (Q96LB2 whole entry, looked up): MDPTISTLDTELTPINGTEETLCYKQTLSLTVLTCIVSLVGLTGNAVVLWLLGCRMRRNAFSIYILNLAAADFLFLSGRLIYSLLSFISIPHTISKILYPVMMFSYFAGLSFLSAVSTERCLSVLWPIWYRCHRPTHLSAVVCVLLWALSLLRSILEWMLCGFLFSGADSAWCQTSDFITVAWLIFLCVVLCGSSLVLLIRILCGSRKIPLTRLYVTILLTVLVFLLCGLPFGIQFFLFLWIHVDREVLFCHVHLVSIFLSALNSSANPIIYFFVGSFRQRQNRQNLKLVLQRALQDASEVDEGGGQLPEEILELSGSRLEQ
# MrgX1 PAM – human MrgX1 positive allosteric modulation, primary screen. 310,000 compounds, 0.63% hits. Q96LB2. B-score at 10 µM. MrgX1-HEK293, Fluo-4 calcium flux, FDSS; active compounds read high;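 active = plate-corrected calcium response at least 3 library SD above typical, normal starting fluorescence, not activating the receptor alone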;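 also: compound read alongside a low EC10 to EC30 dose of BAM8-22 agonist; peak minus trough fluorescence over baseline measured at the second addition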
# MrgX1 ag – activates human MrgX1 receptor signaling; Q96LB2; MrgX1-HEK293 cells, Fluo-4 calcium fluorescence, agonist mode; active compounds read high; B-score at 10 µM; 310,000 compounds, 0.44% hits;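 active = calcium response B-score plate-corrected fluorescence ratio at least 3 library SD, with starting fluorescence B-score inside 5 SD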
#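 times = overnight plating, then 30 min 37 °C plus 30 min room-temperature dye loading | assay system = stable human MrgX1 HEK293 cell line | input = fifteen thousand cells per well | signal = kinetic calcium dye fluorescence, Fluo-4 NW | dosing = compound delivered in addition one of three | read-out = B-scored fluorescence response ratio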
# RGS4 block – human RGS4 inhibition; P49798; HEK293 M3R/RGS4 inducible, Fluo-4 calcium flux; active compounds read high; triggered by carbachol at its EC20; B-score at 10 µM; 310,000 compounds, 0.45% hits; AID 463165;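 active = B-score, a plate-corrected calcium signal, over three deviations above library mean, with baseline fluorescence within five deviations of library mean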;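 also: RGS4 expression induced by doxycycline in cells with stable M3 receptor; B-score is computed from the integrated fluorescence ratio over baseline after carbachol; higher B-score means a larger calcium signal and so more RGS4 inhibition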
# Target sequence (P49798 whole entry, looked up): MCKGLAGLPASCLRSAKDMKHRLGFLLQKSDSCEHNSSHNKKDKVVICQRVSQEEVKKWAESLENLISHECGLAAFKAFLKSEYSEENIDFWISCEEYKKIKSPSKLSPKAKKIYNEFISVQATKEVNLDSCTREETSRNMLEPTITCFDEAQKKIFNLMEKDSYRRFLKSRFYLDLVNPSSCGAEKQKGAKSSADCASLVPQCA
# Hep lipid drop – modulators of hepatic lipid droplet formation | AML12 mouse hepatocytes, oleate lipid droplets, BODIPY imaging | inhibition, % at 6.5 µM | 240,000 compounds, 0.4% hits | AID 1656;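 active = lipid droplet intensity inhibited by at least 50%, with more than 500 cells counted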
#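 Test system: AML12 mouse liver cells; schedule: overnight exposure; technique: high-content imaging of BODIPY-stained droplets and DAPI nuclei; read-out: % inhibition of corrected integrated BODIPY droplet signal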
# RGS4 pot – RGS4 potentiation or activation; HEK293 M3R/inducible RGS4, carbachol calcium flux Fluo4; active compounds read low; B-score at 10 µM; 310,000 compounds, 0.92% hits;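 active = B-score of the integrated calcium signal more than 4 SD below the library mean, with starting fluorescence not abnormally high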;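 also: negative B-score means reduced calcium response which marks RGS4 activation or potentiation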
#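 System: HEK293 FlpIn-TREx cells, stable M3R, doxycycline-inducible RGS4. Timing: overnight RGS4 induction, 30 min dye load 37 °C, 20 min compound RT. Also added: carbachol, ECmax concentration. Measured by: Fluo4 fluorescence kinetic imaging of calcium. Evaluation: integrated calcium ratio converted to B score.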
# Active calls of the source: *; i = inactive; / = no result given.
SMILES,MrgX1 antagonist,MrgX1 PAM,MrgX1 ag,RGS4 block,Hep lipid drop,RGS4 pot
Cc1noc(C)c1C(=O)N1CCN(c2ccc(OCc3ccccc3)cc2)CC1,i,i,i,i,8,i
O=C(/C=C/c1ccc(Cl)cc1)NC1CC2CCC1C2 (configuration not stated),i,7.2*,i,i,-1,i
O=C1CCC([N+](=O)[O-])C(c2cc(Br)ccc2F)N1 (configuration not stated),i,i,i,i,/,i
Cc1ccc(NC(=O)CSc2ccc3nnc(CCNC(=O)c4ccccc4)n3n2)c(C)c1,i,i,i,i,8,i
Cc1ccc(S(=O)(=O)NCCN=Cc2ccc(N(C)C)cc2)cc1,i,i,i,i,-1,i
Cc1c(NC(=O)C2(c3ccccc3)CCOCC2)c(=O)n(-c2ccccc2)n1C,i,6.7*,i,i,16,i
Brc1ccc(-c2csc(NNC3=NCCCCC3)n2)cc1,i,i,i,i,/,i
CCCSc1nc2c(c(=O)[nH]c(=O)n2C)n1Cc1ccccc1,i,i,i,i,20,i
CC(CN(C)C)CN1c2ccccc2CCc2ccccc21 (configuration not stated),-4.9*,i,i,i,10,i
CN1CCN(c2nc3c(c(=O)[nH]c(=O)n3C)n2Cc2ccc(Cl)cc2)CC1,i,i,i,i,-2,i
Cc1cc2cccc(C)c2nc1SCC(=O)N(C)c1nc(-c2ccccc2)cs1,i,i,i,i,/,i
CC(C)Cn1c(=O)c(C(=O)Nc2ccncc2)c(O)c2ccccc21,i,i,i,i,/,-8.9*
COCCn1cnc2c1c(=O)n(CC(=O)OCC(=O)NCC(F)(F)F)c(=O)n2Cc1ccccc1,i,i,i,i,2,i
CCOc1ccc(N(C)c2ccc(/C=C3/SC(=S)NC3=O)cc2)cc1,i,i,35*,i,1,i
CN1CCC(N(C)CC(=O)Nc2ccc3c(c2)OC(F)(F)O3)CC1,i,i,i,i,16,-7.4*
CCC(=O)N/N=C/c1ccc(OS(=O)(=O)c2ccccc2)cc1,i,i,i,i,-6,i
O=C1C(Cl)=C(N2CCCCCC2)C(=O)N1c1ccccc1,i,i,i,i,/,-7.4*
CCC(C)Sc1ccc(-c2nc3ccc(C)cn3c2NCc2ccccc2)cc1OC (configuration not stated),i,i,i,i,/,-8.6*
O=[N+]([O-])c1cc([N+](=O)[O-])c(Oc2cccc(Cl)c2Cl)cc1NN1CCCCC1,i,i,i,i,18,-8.2*
COc1cc(NC(=S)N2CCC(C(N)=O)CC2)c(OC)cc1Cl,i,i,i,i,16,i
O=C(Nc1nc(-c2ccccc2)cs1)c1ccc(N2CCOCC2)c([N+](=O)[O-])c1,-7.4*,i,i,i,20,i
CCC(=O)Nc1cccc(C(=O)/C=C/c2ccccc2)c1,i,i,35*,i,/,i
COc1cc2c(cc1OC)/C(=C/C(=O)c1ccc(OC)c([N+](=O)[O-])c1)NCC2,-4.6*,i,i,i,-9,-7.3*
CCC(C)Nc1nc(N)c([N+](=O)[O-])c(NCCO)n1 (configuration not stated),i,17*,i,i,8,i
Cc1cc(-c2ccccc2)nc(N/N=C/c2ccccc2)n1,i,i,i,i,-3,i
SMILES,MrgX1 antagonist,MrgX1 PAM,MrgX1 ag,RGS4 block,Hep lipid drop,RGS4 pot
Cc1ccoc1C(=O)NCCNc1ccc(Cl)cc1[N+](=O)[O-],-5.1*,i,i,i,-44,i
Cc1nc2nc(SCC(=O)NCCCN3CCCCCC3)nn2c(C)c1Cc1ccccc1,i,i,i,i,-32,-7.5*
Cc1ccc([N+](=O)[O-])cc1N(CC(=O)N1CCCCC1)S(C)(=O)=O,i,7.5*,i,i,3,i
CCOc1ccc(C(C)=O)cc1Cc1c(O)nc(N)[nH]c1=O,-5.2*,i,i,i,15,i
CN(Cc1ccc(Cl)cc1)C(=O)c1ccc2ccccc2n1,i,i,i,i,-2,i
COc1cccc(-c2nn(C)c3sc(C(=O)N4CCN(c5ccccn5)CC4)cc23)c1,i,i,i,i,-16,-11*
Cc1c(NC(=S)N2CCN(c3ccc(F)cc3)CC2)c(=O)n(-c2ccccc2)n1C,i,i,i,i,2,i
CCN(CC)c1ccc2cc(C(=O)NCc3ccc(F)cc3)c(=N)oc2c1,i,i,37*,i,12,i
Cc1nn(C)c(C)c1S(=O)(=O)NC1CCCC1,i,i,i,i,/,i
O=C(CCS(=O)(=O)Cc1ccc(Cl)cc1)NCCc1ccccc1,i,i,i,i,0,i
Cc1cccc(CN2C(=O)/C(=C\c3ccc(C(=O)NCCN4CCOCC4)cc3)Sc3ccccc32)c1,i,i,i,i,5,-7.3*
Cc1cccc(N2CCN(C(=O)c3ccc(-n4cncn4)c([N+](=O)[O-])c3)CC2)c1C,-4.9*,i,i,i,11,i
CN1CCc2c(sc(NC(=O)c3ccc(S(=O)(=O)N4CCc5ccccc54)cc3)c2C(N)=O)C1,i,i,i,i,0,i
Cc1c(CCC(=O)O)c(=O)oc2cc3oc4c(c3cc12)CCCC4,i,i,i,i,-8,i
COCCNC(=O)CN(CCc1ccccc1)S(=O)(=O)c1ccc(OC)cc1,i,i,i,i,9,i
O=C(O)CCNC(=O)c1ccc(NC(=O)Cc2ccc(Cl)cc2)cc1,i,i,i,i,5,i
CC(C)(C)NS(=O)(=O)c1ccc(C(=O)Nc2ccc3c(c2)OCO3)cc1,i,i,i,i,16,i
Cc1ccc(C2(c3ccc(C)cc3)CC2C(=O)Nc2ccc([N+](=O)[O-])cc2O)cc1 (configuration not stated),-4.5*,i,i,i,/,i
CC(C)[C@H](NC(=O)[C@@H]1CSC2c3ccccc3C(=O)N21)C(=O)NCc1ccncc1 (some centres not stated),i,i,i,i,-6,i
CN(Cc1nccn1C)C(=O)CCc1nnc(CCC2CCCCC2)o1,i,i,i,i,0,i

# High-throughput results: PubChem, several laboratories
